The values that follow come from publication PMC2828537 (Pflugers Archiv : European journal of physiology, 2009).

Counter-ions that a name gives are not always drawn. Marks after values point to notes of the source that are not given here.

In one experiment the test system is HEK293 cells. The experiment can be described thus: Fluo4 [Ca2+]i assay in parental HEK293 cells. Type of experiment: cell-based. Conditions: 300 µM. Put shortly: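 Wild-type HEK293 cells in DMEM (4.5 mg/ml glucose, 10% heat-inactivated FBS, penicillin/streptomycin), plated on polyornithine-treated wells for 14–18 hrs. Loaded with Fluo4-AM (2 µM, 60 min, 37°C) in ECS with 2 mM probenecid, then washed. Test compound was given robotically at 300 µM final. Fluorescence was read on a plate reader at ex 494/em 525 nm, 0.67 Hz, 20–25°C.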

A further experiment addresses rat TRPA1 (Rattus norvegicus, UniProt Q6RI86). The experiment can be described thus: Two-electrode voltage clamp of Xenopus oocytes expressing rat TRPA1. Type of experiment: cell-based. To be noted: for effect on current in TRPA1-expressing oocytes: 300 µM; for current evoked by agonist alone, % of that evoked by 30 µM FFA: 3 µM agonist alone; for interaction with AITC, CA, or cold on channel activation: 30 µM fenamate with 3 µM AITC or CA, or 14°C; for EC50: nominally Ca2+-free bath.

For another experiment, the target named is human TRPA1 (Homo sapiens, UniProt O75762). Put plainly: Fluo4 [Ca2+]i assay in HEK-A1 cells. The class given is cell-based. To be noted: for nH (Hill coefficient): HEK-A1 cells.
Experiment [1] has as its target T1, human TRPA1 endogenously expressed in WI-38 fibroblasts (Homo sapiens, UniProt O75762). The experiment can be described thus: Fluo4 [Ca2+]i assay in WI-38 fibroblasts. Type of experiment: cell-based. Conditions: for agonist effect on Fluo4 fluorescence ([Ca2+]i) in WI-38 cells: 300 µM; for effect of antagonist on response to AITC / effect of antagonist preincubation on response to FFA: antagonist 20 µM; for effect of antagonist on response to AITC: AITC 33 µM; for effect of antagonist preincubation on response to FFA: FFA 33 µM; for antagonist effect on the response induced by FFA or AITC: 100 µM added 2 min before the agonist, data not shown.

Experiment [2] has as its target human TRPA1 Cys621Ser, Cys641Ser and Cys665Ser triple mutant (Homo sapiens, UniProt O75762, C621S/C641S/C665S). The experiment can be described thus: Currents of human TRPA1 triple cysteine mutant. The class given is cell-based. To be noted: HH, unpublished results.
In experiment [3] the test system is TRPA1 channels heterologously expressed in mammalian cells and Xenopus oocytes. Conditions: read-out: EC50 reported in the literature; as low as; cited from earlier work.
For experiment [4], the target named is T1, human TRPA1 endogenously expressed in WI-38 fibroblasts. The experiment can be described thus: Whole-cell recordings of WI-38 cells. Type of experiment: cell-based. Conditions: ruthenium red 30 µM in the bath. A digest of the protocol:
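WI-38 cells grown in MEM with 10% heat-inactivated FBS and penicillin/streptomycin at 37°C, 5% CO₂. Cells were detached with 0.05% trypsin plus 0.53 mM EDTA in Ca²⁺/Mg²⁺-free HBSS for 5–10 min, held at 37°C, then settled on polyornithine-coated coverslips for 3–5 min before perfusion. Whole-cell voltage clamp was sampled at 5 kHz, with 100 ms ramps from −100 to +100 mV (holding −60 mV) applied every 0.5 s.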

The term EC50 denotes the concentration needed to bring the measured effect to its halfway point. What is called IC50 is the concentration that inhibits the measured activity by half.

Sequence of rat TRPA1 (Q6RI86 whole entry): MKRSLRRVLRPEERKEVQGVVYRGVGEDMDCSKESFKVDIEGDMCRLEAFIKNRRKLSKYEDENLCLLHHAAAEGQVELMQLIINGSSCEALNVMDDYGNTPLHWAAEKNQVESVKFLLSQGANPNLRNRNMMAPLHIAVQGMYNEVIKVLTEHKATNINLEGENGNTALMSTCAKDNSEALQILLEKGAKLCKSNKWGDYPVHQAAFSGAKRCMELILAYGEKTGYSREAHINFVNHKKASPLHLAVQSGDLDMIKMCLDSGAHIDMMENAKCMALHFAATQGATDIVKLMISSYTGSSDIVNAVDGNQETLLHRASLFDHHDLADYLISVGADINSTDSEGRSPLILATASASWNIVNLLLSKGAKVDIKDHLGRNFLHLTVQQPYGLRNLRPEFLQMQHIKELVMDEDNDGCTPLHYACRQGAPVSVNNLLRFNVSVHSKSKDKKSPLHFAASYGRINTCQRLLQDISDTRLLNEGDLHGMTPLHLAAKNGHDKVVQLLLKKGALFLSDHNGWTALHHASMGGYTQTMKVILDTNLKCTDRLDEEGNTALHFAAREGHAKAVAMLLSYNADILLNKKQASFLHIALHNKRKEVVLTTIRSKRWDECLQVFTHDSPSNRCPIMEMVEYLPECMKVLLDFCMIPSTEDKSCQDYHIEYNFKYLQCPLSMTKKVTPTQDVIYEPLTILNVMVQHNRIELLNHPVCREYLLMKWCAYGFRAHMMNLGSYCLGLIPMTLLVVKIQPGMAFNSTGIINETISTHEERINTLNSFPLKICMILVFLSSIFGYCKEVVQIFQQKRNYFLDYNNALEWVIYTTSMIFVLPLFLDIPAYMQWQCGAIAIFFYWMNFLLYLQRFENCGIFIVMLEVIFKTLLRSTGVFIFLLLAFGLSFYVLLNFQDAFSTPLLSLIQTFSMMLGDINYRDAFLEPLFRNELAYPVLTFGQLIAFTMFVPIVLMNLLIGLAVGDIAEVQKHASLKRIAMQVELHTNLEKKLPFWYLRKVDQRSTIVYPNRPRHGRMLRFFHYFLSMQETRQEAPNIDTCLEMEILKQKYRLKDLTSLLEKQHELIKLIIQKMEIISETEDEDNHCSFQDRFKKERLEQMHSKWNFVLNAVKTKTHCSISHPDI
Sequence of human TRPA1 (O75762 whole entry): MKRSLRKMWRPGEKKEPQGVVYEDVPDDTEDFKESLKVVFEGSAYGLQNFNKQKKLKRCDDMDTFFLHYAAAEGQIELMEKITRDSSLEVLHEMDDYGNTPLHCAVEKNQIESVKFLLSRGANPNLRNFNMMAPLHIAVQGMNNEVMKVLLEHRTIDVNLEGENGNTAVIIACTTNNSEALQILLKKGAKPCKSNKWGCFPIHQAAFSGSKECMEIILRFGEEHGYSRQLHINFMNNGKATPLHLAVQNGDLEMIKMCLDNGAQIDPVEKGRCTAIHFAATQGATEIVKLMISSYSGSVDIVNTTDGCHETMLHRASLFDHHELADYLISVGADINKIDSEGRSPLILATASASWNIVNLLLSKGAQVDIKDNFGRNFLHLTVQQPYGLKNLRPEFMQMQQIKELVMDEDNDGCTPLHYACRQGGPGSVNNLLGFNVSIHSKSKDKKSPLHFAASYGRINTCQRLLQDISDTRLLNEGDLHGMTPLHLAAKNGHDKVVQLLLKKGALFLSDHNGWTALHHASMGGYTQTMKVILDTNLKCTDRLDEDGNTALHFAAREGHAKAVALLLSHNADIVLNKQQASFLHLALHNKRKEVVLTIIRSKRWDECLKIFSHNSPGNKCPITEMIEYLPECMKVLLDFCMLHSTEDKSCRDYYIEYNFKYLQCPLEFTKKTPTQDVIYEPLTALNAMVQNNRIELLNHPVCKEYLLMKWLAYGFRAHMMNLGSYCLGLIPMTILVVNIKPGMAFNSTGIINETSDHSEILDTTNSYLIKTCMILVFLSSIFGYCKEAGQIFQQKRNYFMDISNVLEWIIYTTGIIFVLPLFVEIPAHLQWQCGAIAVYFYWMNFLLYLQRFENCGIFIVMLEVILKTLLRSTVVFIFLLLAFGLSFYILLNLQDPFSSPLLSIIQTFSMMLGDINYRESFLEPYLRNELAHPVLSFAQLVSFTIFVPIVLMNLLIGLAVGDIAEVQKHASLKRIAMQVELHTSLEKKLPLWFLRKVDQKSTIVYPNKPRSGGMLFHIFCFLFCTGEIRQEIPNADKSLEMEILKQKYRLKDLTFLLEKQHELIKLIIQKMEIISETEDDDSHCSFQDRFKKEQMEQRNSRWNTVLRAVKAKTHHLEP
T1 sequence (O75762 whole entry): as above
Sequence of human TRPA1 Cys621Ser, Cys641Ser and Cys665Ser triple mutant (O75762 whole entry C621S/C641S/C665S): as the sequence (O75762 whole entry) above, with C621S, C641S, C665S counted along it

For `CC(C(=O)O)c1ccc(-c2ccccc2)c(F)c1` (racemic) [flurbiprofen, (±)-flurbiprofen], in the experiment on HEK293 cells, the “effect on Fluo4 fluorescence in HEK293 cells” value (shortened to “effect … in HEK293 cells”) is “little effect”. For the same molecule, the “effect on current in TRPA1-expressing oocytes” value (shortened to “effect on current”) at rat TRPA1 was “caused current increases”. At human TRPA1, the half-maximal effective concentration (EC50) turned out to be 310 ± 66 µM and the “nH (Hill coefficient)” value came to 2.0 ± 0.3. Also, in experiment [1], the response was half-maximal at 342 ± 6 µM (EC50) and the “agonist effect on Fluo4 fluorescence ([Ca2+]i) in WI-38 cells” value (“agonist effect on Fluo4 fluorescence” below) is given as “increased the Fluo4 fluorescence”. Also, the “nH (Hill coefficient)” value in experiment [1] (WI-38 cells) is recorded as 1.5 ± 0.1.

For the molecule `NCCOB(c1ccccc1)c1ccccc1` [2APB, 2-aminoethoxydiphenyl borate], in experiment [2], the “concentration-response curve in triple cysteine mutant” value is “right-shifted”.

For `C=CCN=C=S` [AITC, allyl isothiocyanate], the EC50 in experiment [3] was 5 µM. Besides, the entries for the “current evoked by agonist alone, % of that evoked by 30 µM FFA” value at rat TRPA1 (+100 mV) and at rat TRPA1 (−100 mV) were 45 ± 14% and 51 ± 10%, respectively. Moreover, the “nH (Hill coefficient)” value was determined as 0.8 ± 0.1 at human TRPA1 and 1.0 ± 0.1 in experiment [1] (WI-38 cells). The “agonist effect on Fluo4 fluorescence” value in experiment [1] was “rapid fluorescence increase”.

`CC(=C\c1ccc(Cl)cc1)/C(C)=N/O` [AP-18]: in experiment [1], the “effect of antagonist on response to AITC” value is given as “blocked” and the “effect of antagonist preincubation on response to FFA” value is recorded as “inhibited”.

For `O=C/C=C/c1ccccc1` [CA, cinnamaldehyde], the EC50 in experiment [3] was 6.5 µM; in experiment [1] it was 400 ± 41 µM. Besides, the “current evoked by agonist alone, % of that evoked by 30 µM FFA” value on rat TRPA1 (+100 mV) was 44 ± 16%; on rat TRPA1 (−100 mV), 45 ± 8%. Moreover, the “agonist effect on Fluo4 fluorescence” value in experiment [1] was “rapid fluorescence increase”. Moreover, the “nH (Hill coefficient)” value in experiment [1] (WI-38 cells) was determined as 0.9 ± 0.1.

Take `CC(C)c1ccc(NC(=O)Cn2cnc3c2c(=O)n(C)c(=O)n3C)cc1` [HC-030031]: in experiment [1], the “effect of antagonist on response to AITC” value is given as “blocked” and the “effect of antagonist preincubation on response to FFA” value is on record as “inhibited”.

Consider `Cc1cccc(Nc2ccccc2C(=O)O)c1C` [MFA, mefenamic acid], for which the “effect … in HEK293 cells” value in the experiment with HEK293 cells is recorded as “little effect”. For the same molecule, at rat TRPA1, the “interaction with AITC, CA, or cold on channel activation” value is given as “positive synergistic effects”. Moreover, the “agonist effect on Fluo4 fluorescence” value in experiment [1] is on record as “increased the Fluo4 fluorescence”. The “nH (Hill coefficient)” value in experiment [1] (WI-38 cells) was 1.5 ± 0.2.

In the case of `O=C(O)c1cccnc1Nc1cccc(C(F)(F)F)c1` [NFA, niflumic acid], in the experiment on HEK293 cells, the “effect … in HEK293 cells” value is “little effect”. At rat TRPA1, the threshold of activation fell in the range of 10 to 30 µM and the “interaction with AITC, CA, or cold on channel activation” value is “positive synergistic effects”. In addition, the “Hill co-efficient at +100 mV” value at rat TRPA1 (+100 mV) was determined as 2.6 ± 0.3. The response on rat TRPA1 (EC50 for current activation at +100 mV, +100 mV) was half-maximal at 240 ± 12 µM (EC50). In addition, on rat TRPA1 (EC50 for current activation at −100 mV, −100 mV), the EC50 stood at 540 ± 27 µM. Also, the “Hill co-efficient at −100 mV” value at rat TRPA1 (−100 mV) came to 2.1 ± 0.2. Besides, in experiment [1], the 50% effective concentration (EC50) is 28 ± 3 µM and the “agonist effect on Fluo4 fluorescence” value was “increased the Fluo4 fluorescence”. Also, the “nH (Hill coefficient)” value in experiment [1] (WI-38 cells) is 1.4 ± 0.2.

Turning to `CC(=O)Oc1ccccc1C(=O)O` [acetylsalicylic acid, Acetylsalicylic acid], the “agonist effect on Fluo4 fluorescence” value in experiment [1] is given as “did not act as agonists”.

Take `C=CC=O` [acrolein]: the EC50 in experiment [3] was 0.8 µM. Moreover, the “agonist effect on Fluo4 fluorescence” value in experiment [1] is on record as “rapid fluorescence increase”. In addition, the “nH (Hill coefficient)” value in experiment [1] (WI-38 cells) was determined as 1.0 ± 0.1.

As for `O=C(O)Cc1ccccc1Nc1c(Cl)cccc1Cl` [diclofenac, Diclofenac sodium salt], in the experiment with HEK293 cells, the “effect … in HEK293 cells” value was “little effect”. Moreover, on rat TRPA1, the “effect on current” value is on record as “caused current increases”. Besides, in experiment [1], the “agonist effect on Fluo4 fluorescence” value is “increased the Fluo4 fluorescence”. Also, the “nH (Hill coefficient)” value in experiment [1] (WI-38 cells) is 1.3 ± 0.2.

`CC(C)Cc1ccc([C@H](C)C(=O)O)cc1` [ibuprofen, (S)-(+)-ibuprofen]: in experiment [1], the “agonist effect on Fluo4 fluorescence” value is recorded as “did not act as agonists”.

As for `COc1ccc2c(c1)c(CC(=O)O)c(C)n2C(=O)c1ccc(Cl)cc1` [indomethacin], the “effect … in HEK293 cells” value in the experiment on HEK293 cells is reported as “little effect”. At rat TRPA1, the “effect on current” value is on record as “caused current increases”. In experiment [1], the EC50 was 470 ± 54 µM and the “agonist effect on Fluo4 fluorescence” value is on record as “increased the Fluo4 fluorescence”. Further, in experiment [1] (WI-38 cells, nH was fixed to 1.5), the “nH (Hill coefficient), fixed to make the fit” value was 1.5 ^b.

With `CC(C(=O)O)c1cccc(C(=O)c2ccccc2)c1` (stereo not drawn) [ketoprofen, Ketoprofen], the “effect … in HEK293 cells” value in the experiment with HEK293 cells is “little effect”. Besides, the “effect on current” value on rat TRPA1 is “very weak activator”. In addition, in experiment [1], the EC50 is more than 500 µM and the “agonist effect on Fluo4 fluorescence” value is listed as “increased the Fluo4 fluorescence”.

Take `O=C(c1ccccc1)c1ccc2n1CCC2C(=O)O` (stereo not drawn) [ketorolac, ketorolac tromethamine salt]: on rat TRPA1, the “effect on current” value was “did not have an effect”. In experiment [1], the “antagonist effect on the response induced by FFA or AITC” value is given as “do not act as antagonists” and the “agonist effect on Fluo4 fluorescence” value is listed as “fail to activate”.

In the case of `CC1CCC(C(C)C)C(O)C1` (stereo not drawn) [menthol], in experiment [2], the “concentration-response curve in triple cysteine mutant” value is reported as “right-shifted”.

Consider `COc1ccc2cc([C@H](C)C(=O)O)ccc2c1` [naproxen, (S)-naproxen], for which the “effect on current” value on rat TRPA1 was “did not have an effect”. In experiment [1], the “antagonist effect on the response induced by FFA or AITC” value is listed as “do not act as antagonists” and the “agonist effect on Fluo4 fluorescence” value is given as “fail to activate”.

In the case of `COC(=O)C1=C(C)NC(C)=C(C(=O)OC)C1c1ccccc1[N+](=O)[O-]` [nifedipine], the concentration for a half-maximal effect (EC50) was 0.4 µM in experiment [3], 140 ± 23 µM on human TRPA1 and 157 ± 8 µM in experiment [1]. Further, the figures for the “nH (Hill coefficient)” value (at human TRPA1; in experiment [1] (WI-38 cells)) were 1.0 ± 0.1 and 1.1 ± 0.1, respectively. The “agonist effect on Fluo4 fluorescence” value in experiment [1] is “rapid fluorescence increase”.

For the molecule `N.N.N.N.N.N.N.N.N.N.N.N.N.N.[Cl-].[Cl-].[Cl-].[Cl-].[Cl-].[Cl-].[O-2].[O-2].[Ru+3].[Ru+3].[Ru+4]` [ruthenium red], in experiment [4], the “effect on FFA-induced whole-cell currents” value is “completely abolished”. The “effect of antagonist on response to AITC” value in experiment [1] is listed as “blocked”. Further, in experiment [1] (read-out: IC50 for inhibition of the response to FFA, curve not shown), the IC50 is 2.1 µM.
